Active and inactive are the calls of the source. The rule behind the calls is not given here.
Columns and labels:
[1] = biological target: Voltage-gated potassium channel, KQT; KCNQ2(Kv7.2)/KCNQ3(Kv7.3) (Homo sapiens, UniProt O43525+O43526); assay: Agonist activity at KCNQ2/KCNQ3 expressed in CHO cells assessed as increase in KCl-induced 86Rb+ efflux incubated for 10 mins prior to KCl-induction by liquid scintillation counting; format: functional, cell-based
[2] = biological target: Voltage-gated potassium channel, IKs; KCNQ1(Kv7.1)/KCNE1(MinK) (Homo sapiens, UniProt P15382+P51787); assay: Antagonist activity at KCNQ1/MINK expressed in CHO cells assessed as inhibition of KCl-induced 86Rb+ efflux incubated for 10 mins prior to KCl-induction by liquid scintillation counting; format: functional, cell-based
Chain of Voltage-gated potassium channel, IKs; KCNQ1(Kv7.1)/KCNE1(MinK) (P51787 whole entry): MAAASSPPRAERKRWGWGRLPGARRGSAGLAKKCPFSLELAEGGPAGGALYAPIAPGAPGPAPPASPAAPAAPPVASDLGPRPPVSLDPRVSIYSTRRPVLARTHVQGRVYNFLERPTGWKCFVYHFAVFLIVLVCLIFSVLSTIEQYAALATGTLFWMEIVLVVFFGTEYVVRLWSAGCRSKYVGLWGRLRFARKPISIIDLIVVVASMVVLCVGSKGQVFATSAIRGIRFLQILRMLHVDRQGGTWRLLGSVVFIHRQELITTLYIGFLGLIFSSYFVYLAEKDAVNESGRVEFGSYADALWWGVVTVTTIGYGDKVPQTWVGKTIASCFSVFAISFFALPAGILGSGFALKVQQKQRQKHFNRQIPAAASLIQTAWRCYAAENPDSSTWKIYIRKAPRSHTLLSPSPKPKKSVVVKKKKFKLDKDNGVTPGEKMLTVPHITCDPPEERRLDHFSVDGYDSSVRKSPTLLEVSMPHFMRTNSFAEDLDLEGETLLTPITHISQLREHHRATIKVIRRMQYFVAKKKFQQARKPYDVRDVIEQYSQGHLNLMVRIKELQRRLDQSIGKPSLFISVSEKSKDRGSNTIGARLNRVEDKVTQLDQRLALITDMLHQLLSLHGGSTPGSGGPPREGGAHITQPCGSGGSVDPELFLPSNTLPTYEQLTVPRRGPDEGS

[3] = biological target: Voltage-gated potassium channel KCNQ3/KCNQ5 (Homo sapiens, UniProt O43525+Q9NR82); assay: Agonist activity at KCNQ3/KCNQ5 expressed in CHO cells increase in KCl-induced 86Rb+ efflux incubated for 10 mins prior to KCl-induction by liquid scintillation counting; format: functional, cell-based
Chain of Voltage-gated potassium channel KCNQ3/KCNQ5 (O43525 whole entry): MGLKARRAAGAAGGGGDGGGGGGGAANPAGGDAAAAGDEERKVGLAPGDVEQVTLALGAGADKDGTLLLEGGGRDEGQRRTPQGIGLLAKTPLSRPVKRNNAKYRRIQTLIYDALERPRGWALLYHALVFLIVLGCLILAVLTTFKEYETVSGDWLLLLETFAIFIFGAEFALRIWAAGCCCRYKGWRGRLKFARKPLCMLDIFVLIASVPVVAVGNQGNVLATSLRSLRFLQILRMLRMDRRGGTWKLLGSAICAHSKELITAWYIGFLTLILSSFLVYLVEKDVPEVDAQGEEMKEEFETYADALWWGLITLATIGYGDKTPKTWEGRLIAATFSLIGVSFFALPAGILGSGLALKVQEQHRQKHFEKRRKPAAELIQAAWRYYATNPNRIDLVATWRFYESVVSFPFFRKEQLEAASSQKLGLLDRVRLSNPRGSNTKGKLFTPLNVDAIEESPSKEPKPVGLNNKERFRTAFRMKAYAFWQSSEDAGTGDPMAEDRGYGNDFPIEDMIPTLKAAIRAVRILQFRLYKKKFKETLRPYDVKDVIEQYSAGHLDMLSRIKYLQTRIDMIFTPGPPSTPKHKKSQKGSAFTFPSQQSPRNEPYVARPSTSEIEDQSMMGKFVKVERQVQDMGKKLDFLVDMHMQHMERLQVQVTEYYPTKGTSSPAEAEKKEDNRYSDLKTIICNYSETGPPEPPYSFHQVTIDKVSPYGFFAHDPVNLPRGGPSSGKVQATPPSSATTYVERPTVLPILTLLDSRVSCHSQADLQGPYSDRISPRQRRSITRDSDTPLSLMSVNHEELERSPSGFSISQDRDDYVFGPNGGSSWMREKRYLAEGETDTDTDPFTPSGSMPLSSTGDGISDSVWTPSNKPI
Chain of Voltage-gated potassium channel KCNQ3/KCNQ5 (Q9NR82 whole entry): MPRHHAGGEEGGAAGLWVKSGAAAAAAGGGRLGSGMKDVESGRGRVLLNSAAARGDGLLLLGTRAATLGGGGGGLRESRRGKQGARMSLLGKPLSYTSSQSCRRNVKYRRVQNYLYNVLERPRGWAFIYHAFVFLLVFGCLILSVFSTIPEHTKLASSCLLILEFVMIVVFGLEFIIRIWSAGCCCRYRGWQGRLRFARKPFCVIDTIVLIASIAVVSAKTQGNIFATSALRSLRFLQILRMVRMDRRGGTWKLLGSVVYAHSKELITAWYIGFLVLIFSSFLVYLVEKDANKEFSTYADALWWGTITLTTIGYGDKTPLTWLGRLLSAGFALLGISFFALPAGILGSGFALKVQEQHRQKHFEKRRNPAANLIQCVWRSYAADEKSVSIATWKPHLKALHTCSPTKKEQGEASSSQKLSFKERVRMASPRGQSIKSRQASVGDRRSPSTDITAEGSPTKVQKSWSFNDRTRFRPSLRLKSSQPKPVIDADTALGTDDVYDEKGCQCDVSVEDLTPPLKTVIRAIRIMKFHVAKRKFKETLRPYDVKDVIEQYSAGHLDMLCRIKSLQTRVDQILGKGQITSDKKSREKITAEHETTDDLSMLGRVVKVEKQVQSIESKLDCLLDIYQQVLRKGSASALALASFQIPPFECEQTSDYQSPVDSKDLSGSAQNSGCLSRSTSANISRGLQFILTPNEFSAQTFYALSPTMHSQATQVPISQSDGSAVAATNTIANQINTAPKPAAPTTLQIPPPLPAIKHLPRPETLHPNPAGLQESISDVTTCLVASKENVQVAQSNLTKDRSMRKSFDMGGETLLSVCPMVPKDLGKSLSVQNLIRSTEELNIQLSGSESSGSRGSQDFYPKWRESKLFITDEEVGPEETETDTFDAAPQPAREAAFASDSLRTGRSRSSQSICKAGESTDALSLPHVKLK

[4] = Agonist activity at KCNQ expressed in CHO cells assessed as increase in KCl-induced 86Rb+ efflux incubated for 10 mins prior to KCl-induction by liquid scintillation; format: functional, cell-based
Rattus norvegicus [5] = assay: Antiepileptic activity in po dosed Sprague-Dawley rat assessed as latency in PTZ-induced seizure administered 30 mins prior to PTZ-challenge measured up to 15 minutes; format: functional
Rattus norvegicus [6] = assay: Antiepileptic activity in po dosed Wistar rat assessed as latency in maximum electric shock-induced hind limb extension administered 30 mins prior to electric shock-challenge measured up to 6 secs; format: functional; details: Hindlimb
Rattus norvegicus [7] = assay: Toxicity in po dosed rat assessed as nonhemolytic anemia after 14 days; format: organism-based; details: in vivo, 336 h
Rattus norvegicus [8] = assay: Toxicity in rat assessed as nonhemolytic anemia after 28 days administered with repeated doses; format: organism-based; details: in vivo, 672 h
Cynomolgus monkey = assay: Toxicity in cynomolgus monkey assessed as nonhemolytic anemia after 28 days administered with repeated doses; format: organism-based, Macaca fascicularis; details: in vivo, 672 h
[9] = Activity at GABA(A) gated channel at 10 uM
[10] = Selectivity ratio of EC50 for KCNQ3/KCNQ5 to EC50 for KCNQ2/KCNQ3
[11] = biological target: Sodium channel protein type 5 subunit alpha (Homo sapiens, UniProt Q14524); assay: Inhibition of NaV1.5
[12] = Inhibition of L-type calcium channel
[13] = Tmax in Sprague-Dawley rat at 2 mg/kg, po; format: ADME, organism-based; set-up: dose 2 mg/kg, route oral; details: in vivo
Rattus norvegicus [14] = assay: Volume of distribution during terminal phase in Sprague-Dawley rat at 2 mg/kg, iv; format: ADME, organism-based; set-up: dose 2 mg/kg, route intravenous; details: in vivo
Procedure, shortened: (§1)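 Rats received a single 2 mg/kg intravenous dose. Half-life and clearance were determined, and volume of distribution (Vz) was calculated from the terminal phase.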

[15] = Clearance in Sprague-Dawley rat at 2mg/kg, iv; format: ADME, organism-based; details: in vivo; procedure, shortened: as §1
[16] = Oral bioavailability in Sprague-Dawley rat at 2 mg/kg; format: ADME, organism-based; details: in vivo
[17] = Half life in Sprague-Dawley rat at 2mg/kg, iv; format: ADME, organism-based; details: in vivo; procedure, shortened: as §1
[18] = biological target: Voltage-gated inwardly rectifying potassium channel KCNH2 (Homo sapiens, UniProt Q12809); assay: Inhibition of human ERG
Chain of Voltage-gated inwardly rectifying potassium channel KCNH2 (Q12809 whole entry): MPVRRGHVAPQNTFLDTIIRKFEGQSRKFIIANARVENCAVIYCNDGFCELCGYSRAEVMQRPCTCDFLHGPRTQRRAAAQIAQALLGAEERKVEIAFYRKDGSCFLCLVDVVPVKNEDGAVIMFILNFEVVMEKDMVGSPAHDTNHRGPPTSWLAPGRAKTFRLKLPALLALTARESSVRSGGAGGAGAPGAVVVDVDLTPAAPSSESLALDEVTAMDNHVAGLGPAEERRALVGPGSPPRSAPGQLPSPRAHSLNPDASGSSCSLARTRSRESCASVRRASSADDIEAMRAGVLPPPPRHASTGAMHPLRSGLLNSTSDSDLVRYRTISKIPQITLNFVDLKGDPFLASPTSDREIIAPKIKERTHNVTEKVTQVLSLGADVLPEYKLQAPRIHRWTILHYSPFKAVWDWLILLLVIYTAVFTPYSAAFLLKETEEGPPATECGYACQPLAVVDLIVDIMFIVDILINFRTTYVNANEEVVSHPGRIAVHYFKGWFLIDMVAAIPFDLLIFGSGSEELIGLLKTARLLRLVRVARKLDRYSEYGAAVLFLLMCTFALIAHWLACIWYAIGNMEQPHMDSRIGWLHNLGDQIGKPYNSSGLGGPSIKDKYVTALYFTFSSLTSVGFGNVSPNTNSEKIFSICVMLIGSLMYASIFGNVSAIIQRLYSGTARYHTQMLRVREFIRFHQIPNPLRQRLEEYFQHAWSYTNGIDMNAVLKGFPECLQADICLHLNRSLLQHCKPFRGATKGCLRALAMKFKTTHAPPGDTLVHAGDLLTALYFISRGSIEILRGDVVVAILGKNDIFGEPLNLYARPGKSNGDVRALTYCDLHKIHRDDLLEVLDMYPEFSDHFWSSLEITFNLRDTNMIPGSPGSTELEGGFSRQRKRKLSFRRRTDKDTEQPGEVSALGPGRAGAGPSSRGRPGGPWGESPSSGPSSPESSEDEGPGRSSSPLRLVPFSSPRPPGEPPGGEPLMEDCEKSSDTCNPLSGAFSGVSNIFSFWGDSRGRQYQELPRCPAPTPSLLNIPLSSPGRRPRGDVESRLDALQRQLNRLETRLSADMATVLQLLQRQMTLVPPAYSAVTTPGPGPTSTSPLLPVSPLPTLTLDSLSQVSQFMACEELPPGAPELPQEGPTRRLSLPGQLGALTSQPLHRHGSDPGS

Chain of Voltage-gated potassium channel, KQT; KCNQ2(Kv7.2)/KCNQ3(Kv7.3) (O43526 whole entry): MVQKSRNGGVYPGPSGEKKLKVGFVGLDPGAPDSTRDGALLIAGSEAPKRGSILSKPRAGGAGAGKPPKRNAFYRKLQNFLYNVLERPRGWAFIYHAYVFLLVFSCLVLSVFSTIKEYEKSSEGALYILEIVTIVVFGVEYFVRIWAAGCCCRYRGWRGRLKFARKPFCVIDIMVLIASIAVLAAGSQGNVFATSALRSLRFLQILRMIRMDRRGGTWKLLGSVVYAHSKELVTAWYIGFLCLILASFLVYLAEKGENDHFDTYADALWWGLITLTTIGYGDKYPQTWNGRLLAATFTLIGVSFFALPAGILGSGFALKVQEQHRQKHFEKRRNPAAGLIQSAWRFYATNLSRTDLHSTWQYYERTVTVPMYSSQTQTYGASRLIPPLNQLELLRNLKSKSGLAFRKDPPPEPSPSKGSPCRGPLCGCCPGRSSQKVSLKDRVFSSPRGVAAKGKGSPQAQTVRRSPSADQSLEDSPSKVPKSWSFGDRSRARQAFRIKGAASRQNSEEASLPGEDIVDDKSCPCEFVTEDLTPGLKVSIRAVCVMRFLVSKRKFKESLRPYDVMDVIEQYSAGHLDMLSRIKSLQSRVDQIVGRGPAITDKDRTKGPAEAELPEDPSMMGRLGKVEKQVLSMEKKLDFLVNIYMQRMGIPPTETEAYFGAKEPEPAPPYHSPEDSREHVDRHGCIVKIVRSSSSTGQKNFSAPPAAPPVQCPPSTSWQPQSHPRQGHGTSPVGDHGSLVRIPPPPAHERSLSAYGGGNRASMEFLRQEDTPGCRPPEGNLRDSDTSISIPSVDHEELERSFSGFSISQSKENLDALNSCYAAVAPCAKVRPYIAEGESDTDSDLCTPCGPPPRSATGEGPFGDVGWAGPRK
Chain of Voltage-gated potassium channel, KQT; KCNQ2(Kv7.2)/KCNQ3(Kv7.3) (O43525 whole entry): as the sequence (O43525 whole entry) above

Row | SMILES | EC50 [1] [µM] | IC50 [2] [µM] | further results
1 | CC(C)CSc1ccc(C(=O)Nc2ccc(Cl)nc2)cc1F | 0.14 | > 100 | 
2 | Cc1ccc(C(=O)Nc2cnc(Cl)nc2)cc1F | 0.6 | 93 | EC50 [3]: 10 µM
3 | Cc1ccc(C(=O)Nc2ccc(Cl)nc2)cc1C | 0.69 | > 100 | 
4 | O=C(Nc1ccc(Cl)nc1)c1ccc(Cl)c(Cl)c1 | 0.67 | 17 | 
5 | O=C(Nc1ccc(Cl)nc1)c1ccc(Oc2ccccc2)c(F)c1 | 0.03 | 1.3 | 
6 | O=C(Nc1ccccc1)c1ccc(Cl)c(Cl)c1 |  |  | EC50 [4]: > 10 µM
7 | N#Cc1cccc(C(=O)Nc2ccc(Cl)nc2)c1 | > 10 |  | 
8 | O=C(Nc1ccc(N2CCOCC2)nc1)c1ccc(F)c(F)c1 | 7.8 |  | 
9 | CCOc1ccc(C(=O)Nc2ccc(Cl)nc2)cc1F | 0.57 | > 100 | 
10 | O=C(Nc1ccc(Cl)nc1)c1cccc(C(F)(F)F)c1 | 0.39 | 5.8 | 
11 | O=C(Nc1ccc(Cl)nc1)c1ccc(Cl)cc1 |  | 15 | 
12 | N#Cc1ccc(NC(=O)c2ccc(F)c(F)c2)cn1 | 10 |  | 
13 | O=C(Nc1ccc(Cl)nc1)c1ccc(S(=O)(=O)Cc2ccc(F)cc2)c(F)c1 | 0.16 | > 100 | 
14 | Cc1ccc(NC(=O)c2ccc(F)c(F)c2)cn1 | 6.8 |  | 
15 | O=C(Nc1ccccn1)c1ccc(Cl)c(Cl)c1 |  |  | EC50 [4]: > 10 µM
16 | O=C(Nc1ccncc1)c1ccc(Cl)c(Cl)c1 |  |  | EC50 [4]: > 10 µM
17 | CC(C)Sc1ccc(C(=O)Nc2ccc(Cl)nc2)cc1F | 0.11 | 5.8 | 
18 | O=C(Nc1ccc(Cl)nc1)c1ccc(F)c(Cl)c1 | 0.19 | 22 | 
19 | O=C(Nc1ccc(Cl)nc1)c1cccc(F)c1 | 1.1 | 77 | 
20 | COc1ccc(C(=O)Nc2ccc(Cl)nc2)cc1F | 3.2 | > 100 | 
21 | O=C(Nc1ccc(Cl)nc1)c1ccc(F)c(C(F)(F)F)c1 | 0.42 | 3.4 | 
22 | CC(C)Oc1ccc(C(=O)Nc2ccc(Cl)nc2)cc1F | 0.17 | > 100 | 
23 | O=C(Nc1ccc(Cl)nc1)c1ccc(-c2ccccc2)cc1 | 0.26 | > 30 | 
24 | COc1cccc(C(=O)Nc2ccc(Cl)nc2)c1 | 5.5 |  | 
25 | O=C(Nc1ccc(Cl)nc1)c1ccccc1 | 1.6 | > 100 | 
26 | Cc1ccc(C(=O)Nc2ccc(Cl)nc2)cc1F | 0.28 | 33 | 
27 | O=C(Nc1ccc(Cl)nc1)c1ccc(F)c(F)c1 | 0.38 | 41 | ED50 (Rattus norvegicus [5]): 2.2 mg/kg; ED50 (Rattus norvegicus [6]): 1.5 mg/kg; Activity (Rattus norvegicus [7]): Toxic; Activity (Rattus norvegicus [8]): Toxic; Activity (Cynomolgus monkey): Toxic
28 | NS(=O)(=O)c1ccc(C(=O)Nc2ccc(Cl)nc2)cc1 | > 10 |  | 

Row | SMILES | EC50 [1] [µM] | IC50 [2] [µM] | further results
29 | O=C(Nc1ccc(Cl)nc1)c1ccc(NCCc2ccccc2)c(F)c1 | 0.18 | > 100 | 
30 | O=C(Nc1ccc(NC2CC2)nc1)c1ccc(F)c(F)c1 | 2.7 |  | 
31 | N#Cc1ccc(C(=O)Nc2ccc(Cl)nc2)cc1F | 1.1 | 51 | 
32 | O=C(Nc1cccnc1)c1ccc(Cl)c(Cl)c1 |  |  | EC50 [4]: 6 µM
33 | O=C(Nc1ccc(Cl)nc1)c1ccc(C(F)(F)F)cc1 | 0.32 | 2.9 | 
34 | O=C(Nc1ccc(Cl)nc1)c1cccc(F)c1F | > 10 |  | 
35 | CC(C)CS(=O)(=O)c1ccc(C(=O)Nc2ccc(Cl)nc2)cc1F | 0.26 | 54 | 
36 | O=C(Nc1ccc(O)nc1)c1ccc(F)c(F)c1 | > 10 |  | 
37 | O=C(Nc1ccc(F)nc1)c1ccc(F)c(F)c1 | 4.8 |  | 
38 | O=C(Nc1ccc(Cl)nc1)c1ccc(F)cc1 | 0.98 | 66 | 
39 | O=C(Nc1ccc(Cl)nc1)c1ccc(S(=O)(=O)c2ccc(F)cc2)c(F)c1 | 0.07 | > 100 | 
40 | O=C(Nc1cnc(Cl)nc1)c1cccc(Cl)c1 | 1.1 | 78 | EC50 [3]: 14 µM
41 | O=C(Nc1ccc(Cl)nc1)c1ccc(Sc2ccc(F)cc2)c(F)c1 | 0.08 | > 100 | 
42 | O=C(Nc1ccc(Cl)nc1)c1cccc(Cl)c1 | 0.27 | 41 | 
43 | O=C(Nc1cnc(Cl)nc1)c1ccc(F)c(F)c1 | 0.69 | > 100 | ED50 (Rattus norvegicus [5]): < 1 mg/kg; Activity [9]: inactive; Ratio EC50 [10]: 20; IC50 [11]: > 30 µM; ED50 (Rattus norvegicus [6]): 1.5 mg/kg; EC50 [3]: 14.3 µM; IC50 [12]: > 30 µM; Tmax [13]: 30 min; Vz/F (Rattus norvegicus [14]): 1.804 L/kg; clearance [15]: 17.3 mL/min/kg; bioavailability [16]: 63%; half-life [17]: 72 min; IC50 [18]: > 30 µM
44 | O=C(Nc1ccc(C(F)(F)F)nc1)c1ccc(F)c(F)c1 | > 10 |  | 
45 | CSc1ccc(NC(=O)c2ccc(F)c(F)c2)cn1 | > 10 |  | 
46 | O=C(Nc1ccc(N2CCCC2)nc1)c1ccc(F)c(F)c1 | 0.48 |  | 
47 | O=C(Nc1ccc(Cl)nc1)c1ccc(C(F)(F)F)c(F)c1 | 0.37 | 3.4 | 
48 | O=C(Nc1ccc(Cl)nc1)c1ccccc1F | > 10 |  | 
49 | O=C(Nc1cnc(Cl)nc1)c1cccc(F)c1 | 7.2 | > 100 | EC50 [3]: 23 µM
50 | O=C(Nc1ccc(Cl)nc1)c1ccc(SCc2ccc(F)cc2)c(F)c1 | 1.6 | > 100 | 
51 | O=C(Nc1cnc(Cl)nc1)c1ccc(Cl)c(F)c1 | 0.41 | 49 | EC50 [3]: 9 µM
52 | O=C(Nc1cnc(Cl)nc1)c1cccc(C(F)(F)F)c1 | 4.3 | 35 | EC50 [3]: 28 µM
53 | O=C(Nc1ccc(Cl)nc1)c1ccc(Oc2ccccc2)cc1 | 0.01 | 1.9 | 
54 | COc1ccc(NC(=O)c2ccc(F)c(F)c2)cn1 | > 10 |  | 
55 | O=C(Nc1ccc(Cl)nc1)c1ccc(Cl)c(F)c1 | 0.08 | 15 | 

Source: ChEMBL document CHEMBL2046284, “N-Pyridyl and Pyrimidine Benzamides as KCNQ2/Q3 Potassium Channel Openers for the Treatment of Epilepsy” (ACS Med Chem Lett, 2011)
